Laboratory results reported in ChEMBL document CHEMBL4364242, “Novel cationic bis(acylhydrazones) as modulators of Epstein-Barr virus immune evasion acting through disruption of interaction between nucleolin and G-quadruplexes of EBNA1 mRNA” (Eur J Med Chem, 2019).
The source made the active and inactive calls. No cut-off for these calls is given here.

Assays:
[1] = Growth inhibition of human MUTU-I cells incubated for 24 hrs by MTT assay
Summary of the method: (§1)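 Mutu-1 EBV-positive Burkitt lymphoma cells, about 30,000 per well, treated with compound (0.5–100 μM) or DMSO for 24 or 48 h. MTT (5 mg/mL) added for 4 h, formazan dissolved in isopropanol/0.1 N HCl/10% Triton X-100, absorbance at 540 nm; viability expressed versus DMSO.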

[2] = Growth inhibition of human MUTU-I cells incubated for 48 hrs by MTT assay; summary of the method: as §1
NCI-H1299 [3] = test: Immunostimulatory activity in human H1299 cells transfected with murine MHC class I Kb and 235GAr-OVA cocultured with mouse CD8+ T-cells assessed as increase in IL-2 level at 5 or 10 uM incubated for 3 days by ELISA; assay type: functional
Summary of the method: (§2)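 H1299 cells co-transfected with mouse Kb and OVA or GAr-OVA, treated with 5 or 10 μM compound or DMSO. After 40 h, 10^5 cells co-cultured with 4×10^5 naive OT-I CD8+ T cells from female mouse lymph nodes, 37 °C, for 3 days. IL-2 in supernatant measured by ELISA.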

human gammaherpesvirus 4 [4] = test: Binding affinity to EB virus F-g4-EBNA1 mRNA assessed as increase in melting temperature at 1 uM by fluorescence method
Homo sapiens = species on record: Homo sapiens; test: Binding affinity to […] assessed as increase in melting temperature at 1 uM by fluorescence method
Summary of the method: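 F-25TAG-T telomeric DNA (5'-FAM/3'-TAMRA) melted with 1 μM ligand in K-100 buffer (10 mM LiAsO2Me2, 100 mM KCl, pH 7.3). Heating 25–95 °C at 0.5 °C/min. ΔTm derived from first-derivative Tm maxima relative to the no-ligand run.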

[5] = Binding affinity to […] (unknown origin) assessed as increase in melting temperature at 1 uM by fluorescence method
Summary of the method: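 Labeled F-myc22-T DNA (5'-FAM/3'-TAMRA) melted with 1 μM ligand in K-1 buffer (10 mM LiAsO2Me2, 1 mM KCl, 99 mM LiCl, pH 7.3). Ramp 0.5 °C/min from 25 to 95 °C. Tm taken from first-derivative maxima and ΔTm calculated versus ligand-free control.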

[6] = Displacement of TO from EB virus g4-EBNA1 mRNA measured after 5 mins by FID assay; parameters: species or system human gammaherpesvirus 4
Summary of the method: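 g4-EBNA1 RNA annealed 95 °C 5 min in K100 buffer (10 mM KAsO2Me2, 100 mM KCl, 1 mM EDTA, 1% DMSO), then mixed with TO; final 0.25 μM RNA and 0.5 μM TO, ligand 0–2.5 μM. Fluorescence read after 5 min shaking (485/520 nm), in duplicate. Displacement = 100×(1−F/F0); DC50 interpolated from the curve.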

human gammaherpesvirus 4 [7] = test: Binding affinity to EBNA1 G4-quadruplex in human H1299 cells assessed as EB virus EBNA1 expression at 10 uM incubated for 40 hrs by western blot analysis; assay type: cell-based
Summary of the method: (§3)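 H1299 cells in RPMI-1640 with 10% FBS at 37 °C, 5% CO2, transiently transfected with EBNA1 or EBNA1ΔGAr constructs, then treated with 10 μM compound (DMSO vehicle) for 40 h. Lysates taken 48 h post-transfection and western blotted with anti-EBNA1 (OT1X). Levels normalized to GAPDH; at least three repeats.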

human gammaherpesvirus 4 [8] = test: Binding affinity to EBNA1 G4-quadruplex in human H1299 cells assessed as EB virus EBNA1 deleted GAr expression at 10 uM incubated for 40 hrs by western blot analysis; assay type: cell-based; summary of the method: as §3
NCI-H1299 [9] = test: Effect on OVA expression in human H1299 cells at 10 uM incubated for 40 hrs by western blot analysis; assay type: functional; parameters: unit not given here
Summary of the method: (§4)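 OVA or 235GAr-OVA constructs transiently transfected into H1299 cells, followed by 40 h exposure to 10 μM compound or DMSO. Whole-cell lysates immunoblotted with rabbit anti-OVA; signal normalized to GAPDH. Experiments repeated at least three times.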

NCI-H1299 [10] = test: Effect on 235Gar-OVA expression in human H1299 cells at 10 uM incubated for 40 hrs by western blot analysis; assay type: functional; parameters: unit not given here; summary of the method: as §4
[11] = Inhibition of native NCL/EB virus G4-EBNA1 mRNA interaction in human H1299 cells assessed as reduction in PLA signals per cell at 5 uM incubated for overnight by proximity ligation assay (reference value: 1.83 +/- 0.54); assay type: cell-based
[12] = Inhibition of human NCL/EB virus G4-EBNA1 mRNA interaction in human MUTU-I cells assessed as reduction in PLA signals per cell at 5 uM incubated for […] by proximity ligation assay (reference value: 1.68 +/- 0.44); assay type: cell-based
Summary of the method: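 Mutu-1 cells carrying endogenous EBNA1 treated 36 h with 5 μM compound or DMSO. Processed by EBNA1 mRNA in situ hybridization combined with an anti-nucleolin PLA; nuclear PLA dots per cell counted across two biological replicates, ≥200 cells per sample.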

[13] = Inhibition of recombinant NCL (unknown origin)/EB virusG4-EBNA1 mRNA interaction at 10 uM by RNA pull-down assay
Summary of the method: (§5)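 Biotin-TEG RNA (g4-EBNA1 or non-G4 GM) folded in 10 mM Tris pH 7.5, 100 mM KCl, 0.1 mM EDTA (95 °C 5 min, cooled 2 °C/min), then bound to blocked streptavidin beads. 200 ng recombinant NCL added for 90 min at room temperature with 10 μM compound or DMSO. Beads washed up to 800 mM KCl; eluates western-blotted for NCL.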

[14] = Inhibition of recombinant NCL (unknown origin)/GM mRNA (unknown origin) interaction at 10 uM by RNA pull-down assay; summary of the method: as §5
NCI-H1299 [15] = test: Immunostimulatory activity in human H1299 cells transfected with murine MHC class I Kb and OVA cocultured with mouse CD8+ T-cells assessed as increase in IL-2 level at 5 or 10 uM incubated for 3 days by ELISA; assay type: functional, cell-based; summary of the method: as §2
NCI-H1299 [16] = test: Effect on 235Gar-OVA expression in human H1299 cells incubated for 40 hrs by western blot analysis; assay type: functional, cell-based
Summary of the method: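 235GAr-OVA-transfected H1299 cells treated 40 h with compound at 0, 7.5, 10 or 15 μM. Anti-OVA western blot with band intensities normalized to GAPDH.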

NCI-H1299 [17] = test: Immunostimulatory activity in human H1299 cells transfected with murine MHC class I Kb and 235GAr-OVA cocultured with mouse CD8+ T-cells assessed as increase in IL-2 level at 10 uM incubated for 3 days by ELISA; assay type: functional
Summary of the method: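 Kb/235GAr-OVA co-transfected H1299 cells, exposed to compound for 40 h, then 10^5 cells incubated 3 days at 37 °C with 4×10^5 OT-I CD8+ T cells. Supernatant IL-2 quantified by ELISA.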

| ΔTm (human gammaherpesvirus 4 [4]) [°C] | ΔTm (Homo sapiens) [°C] | ΔTm [5] [°C] | IC50 [6] [µM] | fold change (FC) [13] | inhibition [14] | Activity (human gammaherpesvirus 4 [4]) | SMILES | GI50 at 24 h [1] [µM] | GI50 at 48 h [2] [µM] | fold change (FC) (NCI-H1299 [3]) | Activity (human gammaherpesvirus 4 [7]) | Activity (human gammaherpesvirus 4 [8]) | Activity (NCI-H1299 [9]) | Activity (NCI-H1299 [10]) | Activity [11] | Activity [12] | Activity (NCI-H1299 [15]) | Activity (NCI-H1299 [16]) | fold change (FC) (NCI-H1299 [17]) |
| --- | --- | --- | --- | --- | --- | --- | --- | --- | --- | --- | --- | --- | --- | --- | --- | --- | --- | --- | --- |
| 20 to 30 | 15 to 30 | 15 to 30 | 0.3 | 10 | inactive | – | C[n+]1ccc(/C=N/NC(=O)c2ccc3ccc4ccc(C(=O)N/N=C/c5cc[n+](C)c6ccccc56)nc4c3n2)c2ccccc21.[I-].[I-] | 50 to 100 | 20 | >2 | Active | inactive | 96 | 189 | 0.4 | 0.59 | inactive | Dose-dependent effect | – |
| – | 15 to 30 | 15 to 30 | 0.26 | 10 | inactive | Active | C[n+]1ccc(/C=N/NC(=O)c2cccc(C(=O)N/N=C/c3cc[n+](C)c4ccccc34)n2)c2ccccc21.[I-].[I-] | > 100 | ≥ 100 | – | Active | inactive | 101 | 162 | 0.27 | – | inactive | Dose-dependent effect | >2 |
